Screens from PubChem BioAssay.
PLC-beta3 inh: human PLC-beta3 inhibitors, primary screen, biochemical, fluorescence; actives 0.18% (n = 370,000); Purified PLC-beta3, fluorogenic substrate; 1-phosphatidylinositol 4,5-bisphosphate phosphodiesterase beta-3 (Homo sapiens), Q01970; AID 720704, 2013; inhibition, % at 12.2 µM; in the data active means inhibition above about 11%
PLC-gamma1 inh: PLC-gamma1 enzyme inhibitors, primary screen, biochemical, fluorescence, purified enzyme; inhibition, % at 12.2 µM; actives 0.84% (n = 370,000); fluorogenic substrate; 1-phosphatidylinositol 4,5-bisphosphate phosphodiesterase gamma-1 (Homo sapiens), P19174; in the data active means inhibition above about 9.5%
procasp7 counter: procaspase-7 activators, primary screen, counter-screen for procaspase-3 activator project, biochemical, absorbance, HTS, human | activation, % at 8.5 µM | recombinant procaspase-7, Ac-DEVD-pNA absorbance 405 nm; D23A/D198A/D206A triple mutant, cannot self-cleave; scale: DMSO 0, 5 µM enzyme 100 | actives 0.093% (n = 330,000) | Caspase-7 (Homo sapiens), P55210 | AID 463210, 2010;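 active means percent activation above the screen-wide mean plus 3 SD, cut at about 25% in these data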
Target sequence (P55210 whole entry D23A/D198A/D206A): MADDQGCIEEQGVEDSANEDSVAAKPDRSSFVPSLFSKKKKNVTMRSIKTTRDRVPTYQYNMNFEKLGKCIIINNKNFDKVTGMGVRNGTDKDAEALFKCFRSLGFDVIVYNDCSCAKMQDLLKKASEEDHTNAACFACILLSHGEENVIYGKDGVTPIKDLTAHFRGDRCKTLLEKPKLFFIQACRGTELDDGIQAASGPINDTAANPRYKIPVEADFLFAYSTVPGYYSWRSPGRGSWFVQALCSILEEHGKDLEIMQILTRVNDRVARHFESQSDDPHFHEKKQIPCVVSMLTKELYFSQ
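Assay system: Uncleavable procaspase-7 mutant enzyme; Input: 2 µM procaspase-7 mutant as dispensed; Also added: DEVD-pNA substrate; Medium: Zinc-free HEPES pH 7.4 with 300 mM NaCl, 0.01% Triton X-100; Timing: 1 h compound preincubation, 2 h substrate cleavage, 25 °C; Measured by: Epi-absorbance of released pNA at 405 nm, two timepoints.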
HGIII-sPLA2 inh: human group III sPLA2 inhibitors, primary screen, biochemical, QFRET, BODIPY PC-A2 liposome substrate | QFRET BODIPY PC-A2 liposome hydrolysis, fluorescence | actives 0.56% (n = 370,000) | Group 3 secretory phospholipase A2 (Homo sapiens), Q9NZ20 | inhibition, % at 12.2 µM | AID 743126, 2013;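 active means inhibition above mean plus 3 SD of compounds lying within the high and low control bounds, cut at about 19% in these data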
proCasp3 act: activators of human procaspase-3 D3A mutant, primary screen, biochemical, absorbance, PC-3 D3A mutant, single concentration; Caspase-3 (Homo sapiens), P42574; recombinant procaspase-3 D3A, Ac-DEVD-pNA absorbance 405 nm; activation, % at 8.5 µM; actives 0.11% (n = 330,000); AID 463141, 2010;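 active means activation above the mean of all tested compounds plus 3 SD, cut at about 21% in these data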
Target sequence (P42574 whole entry D9A/D28A/D175A): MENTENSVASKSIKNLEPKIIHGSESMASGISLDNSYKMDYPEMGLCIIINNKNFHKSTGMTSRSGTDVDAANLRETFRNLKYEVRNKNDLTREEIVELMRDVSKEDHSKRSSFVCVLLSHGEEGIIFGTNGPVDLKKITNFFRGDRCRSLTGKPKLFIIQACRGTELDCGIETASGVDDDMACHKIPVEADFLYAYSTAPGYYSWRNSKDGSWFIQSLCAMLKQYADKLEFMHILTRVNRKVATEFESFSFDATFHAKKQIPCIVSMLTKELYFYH
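Evaluation: percent activation relative to control range; Material: Procaspase-3 D3A mutant, all three cleavage aspartates alanine; Compound: single dose, 8.5 µM nominal compound, 0.8% DMSO; Replication: one well per compound; Signal: absorbance at 405 nm, 0 and 120 min; Schedule: 1 h preincubation plus 2 h reaction at 25 °C.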
procasp7 triplic: procaspase-7 activators, counter-screen for procaspase-3 activator project, biochemical, absorbance, triplicate, human; shares compounds with proCasp3 act; 210 tested, under 10 active; activation, % at 8.5 µM; AID 488941, 2010; recombinant procaspase-7, Ac-DEVD-pNA absorbance; asp23/198/206-to-Ala mutant, cannot self-cleave;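 active means mean activation above a set limit taken from an earlier procaspase-7 screen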
procasp3 conf: activators of human procaspase-3 D3A mutant, confirmation, biochemical, absorbance, PC-3 D3A mutant, triplicate. shares compounds with proCasp3 act. recombinant PC-3 D3A, Ac-DEVD-pNA absorbance 405 nm; 100% is higher-enzyme control. activation, % at 8.5 µM. actives 10% (n = 210);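 active means mean activation above a set limit carried over from the earlier primary screen, cut at about 22% in these data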
PC3 dual counter: procaspase-3 activators, counter-screen for dual procaspase-3/7 activator project, biochemical, absorbance, PC-3 D3A mutant, human. shares compounds with procasp7 counter. recombinant PC-3 D3A, Ac-DEVD-pNA absorbance 405 nm; aspartates 9, 28, 175 changed to alanine; 100% = enzyme control. activation, % at 8.5 µM. 290 tested, under 10 active. AID 493114, 2011;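 active means mean percent activation across triplicates above a set limit taken from the earlier primary procaspase-3 screen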
PC7 dual conf: activation of procaspase-7 enzyme – biochemical, absorbance, human, dual procaspase-3/-7 activator project, confirmation. shares compounds with procasp7 counter. activation, % at 8.5 µM. 290 tested, under 10 active. recombinant procaspase-7, Ac-DEVD-pNA absorbance 405 nm; D23A/D198A/D206A mutant that cannot self-cleave;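 active means mean activation above a set limit carried over from the earlier primary screen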
Numbers stand for hits; – = inactive; · = not tested or not shown. This is a sample that favours compounds with a hit; in the whole collection about 1.6% have one here.

SMILES	PLC-beta3 inh	PLC-gamma1 inh	procasp7 counter	HGIII-sPLA2 inh	proCasp3 act	procasp7 triplic	procasp3 conf	others
O=C(c1ccco1)N(Cc1cccnc1)C(c1ccccc1)c1nc2ccccc2[nH]1 (stereo unspecified)	–	–	·	–	·	·	·
CC(=O)Nc1nc2ccccc2n1CCOc1ccccc1	–	–	–	–	–	·	·
COc1ccccc1Nc1nc2c(C)cccc2cc1C#N	–	–	–	–	40	80	94
C=CCn1c(O)c(N=NC(=S)Nc2cccc(OC)c2)c2ccccc21	–	–	–	–	34	–	–
Cc1nn(CCC(=O)NNC(=O)Nc2ccc(F)cc2)c(C)c1[N+](=O)[O-]	–	–	·	–	·	·	·
CCC1CCCCN1CCCNC(=O)c1cn(C)c2ccc(S(=O)(=O)N3CCOCC3)cc2c1=O (stereo unspecified)	–	–	–	–	–	·	·
O=C(C[n+]1ccn(-c2ccccc2)c1)c1ccc([N+](=O)[O-])cc1	–	–	–	–	–	·	·
CCN(C(=O)COC(=O)CCCc1nc2ccccc2s1)c1c(N)n(Cc2ccccc2)c(=O)[nH]c1=O	–	–	·	–	·	·	·
CCOC(=O)c1ccc(N/C=C/C(=O)c2ccc(OC)c(OC)c2)cc1	–	–	–	–	25	–	–
Cc1c(Cc2ccccc2)sc(/N=C/c2c(O)ccc3ccccc23)c1C(N)=O	·	·	–	·	32	–	26
CC(C)c1ccc(-n2nc3ccc(N)cc3n2)cc1	–	–	–	–	31	–	–
CCc1nc2ccc(C(=O)NCc3cccs3)cn2c1N(CC)CCOC	–	–	·	–	·	·	·
CC(Oc1ccccc1Cl)C(=O)Nc1ccccc1C(=O)N1CCOCC1 (stereo unspecified)	–	–	–	–	–	·	·
COc1cc(CNC(=O)Nc2nc(C(N)CCc3ccccc3)cs2)cc(OC)c1OC (stereo unspecified)	–	–	·	–	·	·	·
CCOc1ccc(NC2CCCCC2NS(=O)(=O)c2ccccc2)cc1 (stereo unspecified)	–	–	–	–	–	·	·
O=C1OCCN1C(=O)[C@H]1[C@H](c2ccc(Cl)cc2)C(c2cccc(Cl)c2)=NN1c1ccccc1	·	·	–	·	23	–	–
COc1ccc(C2CC(c3ccccc3)=NN2c2ccc(S(N)(=O)=O)cc2)cc1 (stereo unspecified)	–	–	51	–	28	·	·	PC3 dual counter=–;PC7 dual conf=–
C=CCn1c2ccccc2c(=O)c2cc(C#CC3(O)CCCCC3)ccc21	–	–	–	–	150	–	–
Cc1c(O)ccc2c(CN3CCOCC3)cc(=O)oc12	–	–	–	–	21	–	–
NS(=O)(=O)c1ccc(N2N=C(c3ccccc3)CC2c2cccc(Cl)c2)cc1 (stereo unspecified)	–	–	44	–	39	·	·	PC3 dual counter=–;PC7 dual conf=–
CC(C)COC(=O)N(C)C[C@H]1OCc2cnnn2CCCC(=O)N([C@H](C)CO)C[C@@H]1C	–	–	·	–	·	·	·
CCn1c(SC(C)C(=O)NCC2CCCO2)nc2ccccc21 (stereo unspecified)	–	–	–	–	39	–	–
CC(C)CNC(=O)OCc1cn(Cc2cc(F)ccc2F)nn1	–	–	·	–	·	·	·
CCCCn1c(N)c(N(CC(C)C)C(=O)C2CC(=O)N(c3ccc(C)cc3)C2)c(=O)[nH]c1=O (stereo unspecified)	–	–	–	–	22	–	–
CCOC(=O)c1cc(-c2ccc(/C=N\n3cnnc3)o2)ccc1Cl	–	–	–	–	29	–	–
SMILES	PLC-beta3 inh	PLC-gamma1 inh	procasp7 counter	HGIII-sPLA2 inh	proCasp3 act	procasp7 triplic	procasp3 conf	others
C=CCSC1=N/C(=C\c2sccc2C)C(=O)S1	–	–	–	–	59	–	–
CCCCCCN1C=CC(=C/C=C(\C#N)C(=O)OCC)C=C1	–	–	–	–	24	–	–
CC(=O)c1c(C)[nH]c(C(=O)Nc2cccc(C(F)(F)F)c2)c1C	–	–	–	–	–	·	·
COc1ccc(C2CC(c3cccc(C(F)(F)F)c3)=NN2c2ccc(S(N)(=O)=O)cc2)cc1 (stereo unspecified)	–	–	53	–	44	·	·	PC3 dual counter=–;PC7 dual conf=–
CC1CC(C)(C)CC2(C1)NC(=O)N(CC(=O)Nc1ccc3[nH]c(=O)[nH]c3c1)C2=O (stereo unspecified)	–	–	–	–	37	–	–
CCC[C@H]1[C@@H](OC(=O)N2CCN(c3ccccc3)CC2)CC[C@@]23CCCN2C(=O)CCC[C@@H]13	–	–	·	–	·	·	·
COCCNC(=O)CN(C(=O)CCC(=O)Nc1ccccn1)c1ccc(C)c(C)c1	–	–	–	–	–	·	·
CCOC(=O)CSc1nc(=O)n2ccccc2n1	–	–	–	–	–	·	·
Cc1cccc(OCC(=O)Nc2ccc3c(c2)OCO3)c1C	–	–	–	–	–	·	·
Cn1c(-c2ccc(C=O)s2)nc2c3ccccc3c3ccccc3c21	–	–	–	–	46	–	–
COC(=O)CSCC(=O)Nc1nnc(-c2cccc(C)c2)s1	–	–	–	–	–	·	·
COc1ccc(C2CC(c3ccccc3)=NN2c2ccc(C(N)=O)cc2)cc1 (stereo unspecified)	–	–	38	–	30	·	·	PC3 dual counter=–;PC7 dual conf=–
CC(=O)c1cccc(NS(=O)(=O)c2ccc(N/C=C\C(=O)c3ccc(C)cc3)cc2)c1	–	–	–	–	38	–	–
